pCIP destab: p/CIP-EGFP fusion destabilizers, primary screen, fluorescence, F442A cells; Q05BA5; 16 h; decrease of EGFP signal, % at 10 µM; actives 0.01% (n = 290,000); AID 1984, 2009;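 active = EGFP signal decrease of at least 30% at 10 µM or well 3 SD below plate mean, unless failing retest; inactive = the rest, including hits failing retest or dose response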
NCF1 inh: p47phox/p22phox peptide binding inhibitors, primary screen, biochemical, uHTS, NADPH oxidase regulatory subunit | fluorescence polarization, 2 h | inhibition, % at 24.7 µM | actives 0.53% (n = 220,000);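 active = inhibition above about 30%, limit read from the data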;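 also: 0% = p47phox with labelled peptide and 100% = labelled peptide alone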
Target sequence (P14598 whole entry, looked up): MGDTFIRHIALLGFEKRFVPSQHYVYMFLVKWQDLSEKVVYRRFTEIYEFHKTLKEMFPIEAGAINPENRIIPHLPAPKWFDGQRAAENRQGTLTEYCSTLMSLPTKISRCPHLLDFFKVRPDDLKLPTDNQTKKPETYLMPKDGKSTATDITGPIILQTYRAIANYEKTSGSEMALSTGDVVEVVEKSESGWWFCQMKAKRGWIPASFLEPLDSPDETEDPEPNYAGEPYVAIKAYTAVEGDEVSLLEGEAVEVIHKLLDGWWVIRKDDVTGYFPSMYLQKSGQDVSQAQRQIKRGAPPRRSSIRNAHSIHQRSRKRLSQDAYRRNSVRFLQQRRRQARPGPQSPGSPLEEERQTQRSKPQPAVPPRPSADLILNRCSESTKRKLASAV
Dynein cargo inh: inhibitors of GR-EGFP nuclear translocation, primary screen, dynein cargo transport inhibitor project, imaging, high-content, 3617.4 mouse cells; test concentration mostly 20 µM; stimulated with dexamethasone, 1 µM; stronger effect = lower value; z-score, hits read low; actives 0.47% (n = 220,000);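 active = plate z-score of nuclear minus cytoplasmic receptor signal below a set negative limit, without overly bright fluorescence or cell loss, cut at about -3.5 in these data, passing the limit was not always enough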;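 also: z-score of nuclear minus cytoplasmic ring GR-EGFP intensity difference per well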
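Buffer or medium – tet-free medium with charcoal-stripped serum · Signal – automated 10x imaging of fixed Hoechst-stained cells · Also added – dexamethasone agonist, 1.0 µM final, for 30 min · Incubation – induction 48 h, compound 1 h, agonist 30 min · Read-out – GR-EGFP nuclear translocation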
RAM network inh: inhibitors of the yeast RAM network, primary screen, dse1pr::URA3 reporter, 5-FOA selection; S. cerevisiae dse1pr::URA3 reporter, 5-FOA growth OD615, 2 d; analog-sensitive cbk1-as2 kinase mutant strain; inhibition, % at 50 µM; actives 1.8% (n = 190,000); AID 868, 2007;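 active = inhibition above a set limit, 3 SD over mean compound inhibition, cut at about 8.4% in these data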;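 also: 0% = DMSO-only wells with no growth and 100% = 10 µM 1-NA-PP1 full growth; inhibition rescues growth on 5-FOA so higher OD means more RAM inhibition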
RAM 5-FOA: 5-FOA growth of efflux-deficient control yeast, dose response, counter-screen for RAM network inhibitor project, S. cerevisiae, OD615; S. cerevisiae efflux-deficient reporter strain, 5-FOA growth OD615, 2 days; shares compounds with RAM network inh; 1,200 tested, under 10 active; AID 1305, 2008; max inhibition, %; call rule not given here;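 also: plate controls were vehicle for no effect and reference inhibitor for full effect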
Dynein inh conf: dynein cargo transport inhibitors, GR-EGFP translocation, confirmation, imaging, high-content imaging, GR-EGFP cells; shares compounds with Dynein cargo inh; 3617.4 GR-EGFP nuclear translocation imaging, dexamethasone-induced; calls only at 20 µM; actives 69% (n = 1,000);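 active = inhibition of receptor movement into the nucleus at or above a set limit in both runs, with normal cell brightness and cell count; inconclusive = limit reached in only one run, brightness and count normal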;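 also: dexamethasone at 1 µM final in well for 30 min; nuclear minus cytoplasmic GR-EGFP mean intensity difference in channel 2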
* hit, by the source's call. Shown are actives, neighbours in structure and some others; about 1.9% of the full set was active somewhere.

For Cc1c[n+](CC(=O)c2ccccc2)cs1 the results were pCIP destab 2.
`COc1cccc(-c2cc(C(=O)Nc3ccn(Cc4ccc(C)cc4)n3)no2)c1` gave pCIP destab -4, NCF1 inh 0, Dynein cargo inh 1.1, RAM network inh 17* and RAM 5-FOA 3.
`Cc1cccn2c(=O)c(C=O)c(Cl)nc12` gave pCIP destab -9, NCF1 inh -2, Dynein cargo inh -5.9* and Dynein inh conf active.
`CCOc1ccc(S(=O)(=O)n2cc(-c3ccc(F)cc3)c(N)n2)cc1` gave pCIP destab -6, NCF1 inh -4, Dynein cargo inh -0.27 and RAM network inh 6.
`Cc1cccc(Nc2nc(NCc3ccco3)c3ccccc3n2)c1` gave pCIP destab 1, NCF1 inh 27, Dynein cargo inh 2, RAM network inh 16* and RAM 5-FOA 1.
Cc1[nH]n(-c2ccccc2)c(=O)c1N=Nc1ccc(Cl)cc1 was read as pCIP destab 5.
O=[N+]([O-])c1ccc(-c2cn3c(n2)CCC3)cc1 was read as pCIP destab -5, NCF1 inh 1 and Dynein cargo inh 0.51.
`COc1cccc(CNCc2ccco2)c1O` gave pCIP destab 2.
For CC1=NNC(=O)/C1=C\c1cn(-c2ccccc2)nc1-c1ccccc1 the results were pCIP destab 4, NCF1 inh -4, Dynein cargo inh -3.9*, RAM network inh 2 and Dynein inh conf inactive.
For COC(=O)c1ccc(CN2C(=O)NC(CC(C)C)C2=O)cc1 (stereo not drawn) the results were pCIP destab 6, NCF1 inh -1, Dynein cargo inh 1.3 and RAM network inh 1.
For Cc1cccc(NC(=O)CCC(=O)OCC(=O)c2ccc(Oc3ccc([N+](=O)[O-])cc3)cc2)c1 the results were pCIP destab 2, NCF1 inh -13, Dynein cargo inh -4.4*, RAM network inh 21*, RAM 5-FOA 3 and Dynein inh conf inconclusive.
`CCOc1ccc(N(CC(=O)NCc2ccc(F)cc2)C(=O)c2snc(C(N)=O)c2N)cc1` gave pCIP destab -6.
CCCC(=O)OCCNc1cc(SCc2ccco2)c2nonc2c1[N+](=O)[O-] was read as pCIP destab -15, NCF1 inh -11, Dynein cargo inh -3.9*, RAM network inh 14*, RAM 5-FOA 3 and Dynein inh conf active.
For CC(C)c1cc(CNC(=O)CC2C(=O)NCCN2CC2CCCCC2)on1 (stereo not drawn) the results were pCIP destab 11, NCF1 inh 6, Dynein cargo inh -0.8 and RAM network inh 1.
Screening CCOC(=O)c1c(NC(=O)/C=C/C(=O)O)sc(C)c1-c1ccc(Cl)cc1 returned pCIP destab -5, NCF1 inh 2, Dynein cargo inh -8.2*, RAM network inh 4 and Dynein inh conf active.
For CCCCCCCC[n+]1c(C)n(-c2ccccc2)c2ccc(NC(C)=O)cc21 the results were pCIP destab -8, NCF1 inh -19, Dynein cargo inh -0.67 and RAM network inh 0.
For Cc1nn(-c2ccccc2)c(Cl)c1CN(C(=O)CCl)c1ccc(Cl)cc1 the results were pCIP destab -2, NCF1 inh -1, Dynein cargo inh -3.9*, RAM network inh 1 and Dynein inh conf active.
For Cc1ccc(C)c(C(=O)COC(=O)CCCC(=O)Nc2cc(C(F)(F)F)ccc2Cl)c1 the results were pCIP destab -4, NCF1 inh -13, Dynein cargo inh 1.7, RAM network inh 18* and RAM 5-FOA 2.
For CCOC(=O)/C(C#N)=C/Nc1ccccc1OC(F)(F)F the results were pCIP destab 3, NCF1 inh -13 and Dynein cargo inh 1.6.
Cc1cc(C(=O)CCl)c(C)n1CCc1ccc(Cl)cc1 was read as pCIP destab -9, NCF1 inh -16, Dynein cargo inh -6.3*, RAM network inh 13*, RAM 5-FOA 5 and Dynein inh conf active.
`COc1ccccc1-c1nnc(Sc2nc([N+](=O)[O-])nn2C)o1` gave pCIP destab 5, NCF1 inh -4, Dynein cargo inh -4.1*, RAM network inh -1 and Dynein inh conf active.
Screening Cc1cccc(C(C(=O)NC2CCCC2)N(C(=O)c2csnn2)C2CCCC2)c1 (stereo not drawn) returned pCIP destab -1.
For CN(C)CCCNc1nc(N)c([N+](=O)[O-])c(NC2CCCCC2)n1 the results were pCIP destab -9.
Screening N#CC1=C(N)C(C#N)(C#N)C(c2ccncc2)C2CN(C(=O)OCc3ccccc3)CC=C12 (stereo not drawn) returned pCIP destab -3, NCF1 inh -30, Dynein cargo inh -4, RAM network inh 2 and Dynein inh conf inactive.
For c1ccc(-c2nc(CSc3nnnn3-c3ccccc3)cs2)cc1 the results were pCIP destab -12, NCF1 inh -7, Dynein cargo inh -0.41, RAM network inh 7 and RAM 5-FOA 2.
Screening Cc1ccc(CSc2nc3ccccc3c(=O)n2Cc2ccco2)cc1 returned pCIP destab -5, NCF1 inh -10, Dynein cargo inh -0.74, RAM network inh 14* and RAM 5-FOA 4.
`CC(C)CN(C(=O)C1CSC2(C)CCC(=O)N12)c1c(N)n(Cc2ccccc2)c(=O)[nH]c1=O` (stereo not drawn) gave pCIP destab 5.
Screening O=C(COC(=O)CNS(=O)(=O)c1ccc2ccccc2c1)Nc1ccccc1Sc1ccccc1 returned pCIP destab 6, NCF1 inh -30, Dynein cargo inh 0.61, RAM network inh 23* and RAM 5-FOA 4.
`COc1cc(NC(=O)c2cc(C)no2)c(OC)cc1Cl` gave pCIP destab 6.
For Cc1ccc(C(C)C)c(OCC(=O)NN=C(CCl)CCl)c1 the results were pCIP destab -11, NCF1 inh -45, Dynein cargo inh -4.6* and Dynein inh conf active.
For CCCCc1ccc(/C=C2\C(=O)c3ccccc3C(O)=C2C(=O)OCC)cc1 the results were pCIP destab 1, NCF1 inh 58*, Dynein cargo inh -4.2*, RAM network inh 14*, RAM 5-FOA 8 and Dynein inh conf active.
For O=c1ccc(/C=C/c2ccccc2)nn1Cc1ccccc1Cl the results were pCIP destab -2, NCF1 inh -106, Dynein cargo inh -0.35 and RAM network inh 5.

Screening data: PubChem, several laboratories
